CHOP UPR activ: activators of apoptotic CHOP UPR arm, primary screen, cell-based, CHO-CHOP luciferase reporter, luminescence, uHTS | UPR activation; percent of tunicamycin response over DMSO baseline | activation, % at 10 µM | 330,000 compounds, 0.34% hits | AID 449763, 2010;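 active = at 10 µM dose, activation of 40% or more, normalized to positive control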;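 also: 100% = tunicamycin at 10 µg/mL and 0% = DMSO alone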
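System: CHO-CHOP luciferase reporter cell line | Buffer or medium: F12 medium containing 10% fetal bovine serum | Doses: One dose, 10 µM in 0.5% DMSO | Times: 6 h compound exposure at 37 °C after overnight seeding | Signal: Luciferase luminescence | Read-out: % activation vs tunicamycin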
XBP1 UPR activ: activators of adaptive XBP1 UPR arm, primary screen, cell-based, CHO-XBP1 luciferase reporter, luminescence, uHTS | IRE1-XBP1 UPR activation; percent of tunicamycin response, DMSO as zero | activation, % at 20 µM | 330,000 compounds, 0.33% hits | AID 463104, 2010;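 active = versus positive control, 20 µM dose yields 30% or more activation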;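 also: 100% = tunicamycin at 10 µg/mL and 0% = DMSO only wells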
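Assay system: IRE1-XBP1 luciferase reporter CHO line. Input: 1000 cells/well. Buffer or medium: F12 with 10% serum. Doses: 20 µM, 1% DMSO. Times: overnight seeding at 37 °C, 6 h compound treatment at 37 °C. Technique: Steady-Glo luciferase glow luminescence, 10 min after reagent addition.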
TMEM16A inh: TMEM16A chloride channel inhibitors, primary screen, cell-based, HTS | AID 588511, 2011 | 310,000 compounds, 1.2% hits | Anoctamin-1 (Mus musculus), Q8BHY3 | normalized B-score (activity score, 25-100; higher = stronger inhibition) at 10 µM | HEK293 TMEM16A/YFP iodide influx fluorescence, ionomycin;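 active = ratio plate-corrected score three or more library SD toward inhibition, starting fluorescence score within five deviations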;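 also: score derived from kinetic fluorescence span divided by baseline fluorescence per well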
Target sequence (Q8BHY3 whole entry, looked up): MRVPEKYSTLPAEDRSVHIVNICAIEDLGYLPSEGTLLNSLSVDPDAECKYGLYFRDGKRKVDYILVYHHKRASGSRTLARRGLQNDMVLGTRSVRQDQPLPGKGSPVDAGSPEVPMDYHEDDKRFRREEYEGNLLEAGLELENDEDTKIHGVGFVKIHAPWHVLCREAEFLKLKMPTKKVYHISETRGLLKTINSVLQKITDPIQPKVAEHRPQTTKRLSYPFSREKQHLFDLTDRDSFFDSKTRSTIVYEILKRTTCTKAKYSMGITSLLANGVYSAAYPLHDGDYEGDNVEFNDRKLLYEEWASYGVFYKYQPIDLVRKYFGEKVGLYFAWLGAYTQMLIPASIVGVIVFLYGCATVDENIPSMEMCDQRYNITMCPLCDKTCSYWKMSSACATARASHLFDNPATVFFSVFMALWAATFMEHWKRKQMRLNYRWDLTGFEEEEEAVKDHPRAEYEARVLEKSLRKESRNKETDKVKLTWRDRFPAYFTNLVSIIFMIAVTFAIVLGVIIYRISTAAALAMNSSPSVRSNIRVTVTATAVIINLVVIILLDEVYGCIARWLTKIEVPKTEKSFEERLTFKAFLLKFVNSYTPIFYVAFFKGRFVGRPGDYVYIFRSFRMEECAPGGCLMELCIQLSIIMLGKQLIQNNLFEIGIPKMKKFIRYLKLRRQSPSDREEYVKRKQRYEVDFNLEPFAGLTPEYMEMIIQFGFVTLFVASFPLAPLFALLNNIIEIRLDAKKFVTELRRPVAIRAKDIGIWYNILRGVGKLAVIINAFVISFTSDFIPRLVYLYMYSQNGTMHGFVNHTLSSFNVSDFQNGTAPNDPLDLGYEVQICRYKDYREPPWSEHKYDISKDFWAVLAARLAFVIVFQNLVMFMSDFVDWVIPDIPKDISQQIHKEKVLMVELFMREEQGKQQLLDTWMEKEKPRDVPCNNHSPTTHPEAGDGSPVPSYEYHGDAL
Hep lipid drop: inhibitors of hepatocyte lipid droplet formation, primary screen, imaging, high-throughput imaging, BODIPY stain | AML12 mouse hepatocytes, oleate lipid droplets | inhibition, % at 6.5 µM | 240,000 compounds, 0.4% hits | AID 1656, 2009;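 active = lipid droplet intensity inhibited by at least 50%, with more than 500 cells counted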
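material = mouse AML12 hepatocyte cell line, fixed after treatment | also added = 100 µM oleic acid challenge | doses = compound at 6.5 µM only | schedule = overnight exposure | technique = Image-based BODIPY and DAPI two-channel analysis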
CHOP inh: inhibitors of CHOP promoter induction, primary screen, cell-based, unfolded protein response, luciferase reporter. CHO-K1 CHOP-promoter luciferase, tunicamycin-induced, 15-18 h. inhibition, % at 10 µM. 220,000 compounds, 3.8% hits. AID 2732, 2010;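 active = compounds that reduced the stress-induced luciferase reporter signal by more than about 70% of percent inhibition, limit read from the data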;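 also: 0% = tunicamycin plus vehicle and 100% = wells without tunicamycin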
TMEM16A act: TMEM16A chloride channel activators or potentiators, primary screen, cell-based, HTS; B-score at 10 µM; AID 623877, 2012; 340,000 compounds, 0.3% hits; HEK293 TMEM16A/YFP-H148Q/I152L, iodide quench fluorescence; stronger effect = lower value;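 active = fluorescence-ratio B-score plate-corrected deviation score at least 3 library SD below zero, with starting fluorescence score within 5 deviations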;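 also: channel opened by trigger with iodide after compound preincubation; score built on the fluorescence ratio of max minus min over baseline; more negative score means more quench and so TMEM16A activation or potentiation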
TMEM16A reconf: TMEM16A chloride channel inhibitors, confirmation, cell-based, re-confirmation. HEK293 TMEM16A/YFP-H148Q, iodide quench fluorescence; ionomycin added to raise cell calcium. inhibition, % at 10 µM. shares compounds with TMEM16A inh. 2,300 compounds, 39% hits. AID 652189, 2013;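 active = mean duplicate percent inhibition, scaled so buffer wells are 0 and the reference blocker 100, over three buffer SD above buffer mean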
HEK293 Ca mobil: calcium mobilization in TMEM16A/YFP HEK293 cells, confirmation, counter-screen for TMEM16A inhibitor project; calcium response (% of ionomycin), % at 10 µM; Fluo4 calcium mobilization; 2,300 compounds, 2% hits; shares compounds with TMEM16A inh; AID 652231, 2013;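 active = duplicate-averaged calcium signal over 20% of the ionomycin maximum, relative to buffer baseline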;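 also: each well's signal is peak minus trough fluorescence divided by its pre-addition baseline; 0% = buffer wells and 100% = ionomycin wells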
Parental YFP cnt: iodide YFP quench changes in parental YFP-HEK293, counter-screen for TMEM16A inhibitor project, cell-based; ionomycin; 2,300 tested, under 10 active; YFP ratio F(max-min)/F0 at 10 µM; shares compounds with TMEM16A inh; AID 652233, 2013;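 active = yellow fluorescent protein signal ratio exceeding the buffer control mean by over 5 SD of those controls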;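 also: ratio is mean of duplicate wells from kinetic YFP trace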
ClC-1 rat inh: ClC-1 chloride channel inhibition, selectivity assay for TMEM16A inhibitor project, cell-based, voltage-dependent ClC-1; shares compounds with TMEM16A inh; CHO ClC-1-YFP, iodide influx fluorescence quench; iodide control reads 0, buffer control 100; ratio percent, % at 10 µM; 2,300 tested, under 10 active;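 active = duplicate-mean ratio percent above the mean of iodide-only control wells, which defines zero, plus 5 of their SD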;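 also: higher percent means stronger block of ClC-1 iodide influx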
An asterisk follows results filed as active; i = inactive; · = no result given. Shown are actives, neighbours in structure and some others; about 4.2% of the full set was active somewhere.

SMILES | CHOP UPR activ | XBP1 UPR activ | TMEM16A inh | Hep lipid drop | CHOP inh | TMEM16A act | TMEM16A reconf | HEK293 Ca mobil | Parental YFP cnt | ClC-1 rat inh
O=C(c1cc2c(ccc3ccccc32)oc1=O)N1CCCC1 | 2 | -1 | 100* | · | -3 | i | i | i | -1.1 | -8
CCC(C)C1Nc2ccc(C(=O)NCCc3ccc(OC)c(OC)c3)cc2NC1=O (stereo not given) | -1 | 0 | i | 0 | · | i | · | · | · | ·
CC1CCN(c2oc(Cc3cccc4ccccc34)nc2C#N)CC1 | 0 | -1 | 25* | · | -4 | i | i | i | -1.1 | -10
OC1(c2ccc(OC(F)F)cc2)CSC(=Nc2cccnc2)N1C1CC1 (stereo not given) | 0 | -1 | 100* | · | 36 | i | 20%* | i | -1.3 | -24
CCN(CC)c1c([N+](=O)[O-])c(=O)n(C)c2ccccc12 | 1 | -3 | i | -24 | 3 | i | · | · | · | ·
Cc1ccc(SCCNC(=S)Nc2ccc(C)c(C)c2)cc1 | -2 | -3 | 100* | · | 75* | i | 26%* | i | -0.96 | -10
Cc1nn(-c2ccccc2)c(Cl)c1C(=O)Nc1nnc(C2CCCC2)s1 | 1 | -4 | 25* | 5 | 80* | i | i | i | -1.1 | -16
CC(=O)Oc1cccc(Nc2ncnc3ccccc23)c1 | 0 | 3 | i | 0 | · | i | · | · | · | ·
CCOC(=O)c1c(NC(=O)c2nn(CC)cc2Br)c(C#N)nn1-c1ccccc1 | -1 | 2 | 100* | -21 | 4 | i | i | i | -0.92 | -10
O=S(=O)(c1cc(Br)ccc1Br)N1CCCCCC1 | -1 | 0 | 25* | -2 | · | i | 21%* | i | -1 | -10
CCOc1c(O)ccc(/C=C2\SC(=S)NC2=O)c1[N+](=O)[O-] | 0 | -3 | i | -9 | -7 | i | · | · | · | ·
CCOc1ccc(CCNC(=O)c2cc(-c3ccccc3)c(N3CCOCC3)s2)cc1 | 5 | -4 | i | · | · | i | · | · | · | ·
O=C(Nc1nc2ccccc2s1)C1CCCO1 (stereo not given) | 1 | -2 | i | · | -27 | i | · | · | · | ·
Oc1ccc(Cl)cc1-c1cc(-c2ccccc2Cl)[nH]n1 | 5 | 5 | i | 3 | -27 | i | · | · | · | ·
CC(C)OC(=O)C(CC(=O)O)NCc1ccccc1 (stereo not given) | -2 | -1 | i | · | -2 | i | i | i | -0.97 | -16
Cc1ccc(NC(=O)CNc2ccc(Cl)c(Cl)c2)cc1S(=O)(=O)N(C)C | 3 | -1 | 100* | -40 | 47 | i | 28%* | i | -0.95 | -4
COc1ccccc1N(C)S(=O)(=O)c1ccc(Cl)c(C(=O)Nc2ccccc2N2CCOCC2)c1 | · | · | · | · | · | i | · | · | · | ·

High-throughput results deposited in PubChem BioAssay by several laboratories.
